The test system of data set [1] is Human immunodeficiency virus 1. In words: Antiviral activity against NRTI-resistant HIV1 isolate 1617-1 infected in PHA-stimulated human PBMC assessed as reduction in p24 level after 7 days by ELISA. Format: functional, organism-based. To be noted: Human immunodeficiency virus 1, isolate 1617-1, PBMC, 168 h. The essentials:
(§1)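 Donor PBMCs in R-3 medium (RPMI 1640, 15−20% FBS, 5% IL-2, penicillin/streptomycin, 2 mM L-glutamine), PHA-stimulated (2−3 μg/mL) 7 days; 1 × 10^5 cells/well with compound, challenged with 1000 TCID50 virus. p24 in supernatant by ELISA after 7 days. Seven concentrations (5, 1, 0.2, 0.04, 0.008, […], 0 μg/mL); IC50 versus no-drug wells; AZT positive control; three experiments, each triplicate.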

In data set [2] the test system is Human immunodeficiency virus 1. In words: Antiviral activity against HIV1/VSV-G pseudovirus infected in human A549 cells assessed as downregulation of R/U5 gene expression after 48 hrs by Taqman-based real-time PCR analysis. Format: functional. The essentials:
(§2)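 A549 cells infected with VSV-G/HIV pseudovirus while treated with compound or AZT, 10-fold dilutions from 5 μg/mL, triplicate. After 48 h, cells processed for reverse transcription and TaqMan real-time PCR. R/U5 amplicon reads early transcripts, U5/gag reads late transcripts; GAPDH and 18S as internal controls.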

The test system of data set [3] is Human immunodeficiency virus 1. Nature of the data set: Antiviral activity against HIV1 isolate SF162 infected in PHA-stimulated human PBMC assessed as reduction in p24 level after 7 days by ELISA. Format: functional, organism-based. The essentials:
as §1

The subject of data set [4] is Human immunodeficiency virus 1. Nature of the data set: Antiviral activity against HIV1 isolate BAL infected in PHA-stimulated human PBMC assessed as reduction in p24 level after 7 days by ELISA. Format: functional, organism-based. An outline of the steps:
as §1

The test system of data set [5] is Human immunodeficiency virus 1. Nature of the data set: Antiviral activity against HIV1/VSV-G pseudovirus infected in human A549 cells assessed as downregulation of U5/gag gene expression after 48 hrs by Taqman-based real-time PCR analysis. In kind it is functional. The essentials:
as §2

Data set [6] concerns Human immunodeficiency virus 1. In words: Antiviral activity against HIV1 isolate 89.6 infected in PHA-stimulated human PBMC assessed as reduction in p24 level after 7 days by ELISA. Format: functional, organism-based. An outline of the steps: as §1
Data set [7] has as its system Human immunodeficiency virus 1. Nature of the data set: Antiviral activity against NNRTI-resistant HIV1 isolate N119 infected in PHA-stimulated human PBMC assessed as reduction in p24 level after 7 days by ELISA. In kind it is functional, organism-based. Particulars: Human immunodeficiency virus 1, isolate N119, PBMC, 168 h. An outline of the steps: as §1
Data set [8] relates to Human immunodeficiency virus 1. In words: Antiviral activity against HIV1 isolate LAV0.04 infected in PHA-stimulated human PBMC assessed as reduction in p24 level after 7 days by ELISA. Format: functional, organism-based. The essentials: as §1
The test system of data set [9] is Human immunodeficiency virus 1. In words: Antiviral activity against HIV1 isolate LAV infected in PHA-stimulated human PBMC assessed as reduction in p24 level after 7 days by ELISA. In kind it is functional, organism-based. To be noted: Human immunodeficiency virus 1, isolate LAV, 168 h. An outline of the steps: as §1
The test system of data set [10] is Human immunodeficiency virus 1. In words: Antiviral activity against HIV1 virions derived from […] or HIV/HA virions infected 293T cells using human A549 cells as target cells assessed as inhibition of viral replication using compound pre-mixed virions followed by incubation with target cells for 24 hrs by luciferase reporter gene assay based defective HIV1 pseudoviral assay. Format: functional, organism-based. To be noted: Human immunodeficiency virus 1, 24 h. The essentials:
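Pseudovirions made by cotransfecting 293T cells with VSV-G, or HA plus NA, envelope plasmids and pNL4-3-Luc.R-.E- vector; supernatant collected at 48 h and filtered. A549 cells, 0.5 × 10^5/well in DMEM. Virus (~2 × 10^6 RLUs) premixed with sample, incubated with cells 24 h, then medium replaced. Luciferase read in lysates 48 h postinfection. Three experiments, each triplicate.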

Data set [11] has as its system HeLa. In words: Cytotoxicity against human HeLa cells at 19 uM after 48 hrs by CellTiter 96 AQueous one solution cell proliferation assay. In kind it is cell-based. An outline of the steps: (§3)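 About 5000 cells/well in DMEM with FBS and penicillin/streptomycin; compound in DMSO added next day, 24 h at 37 °C, 5% CO2, then medium replaced. At 48 h after addition, CellTiter 96 Aqueous One added for 4 h, stopped with 10% SDS, absorbance read at 450 nm.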

The test system of data set [12] is Human immunodeficiency virus 1. Nature of the data set: Antiviral activity against HIV1/VSV-G pseudovirus infected in human A549 cells assessed as downregulation of U5/gag gene expression at 0.005 ug/ml after 48 hrs by Taqman-based real-time PCR analysis. Format: functional. Particulars: Human immunodeficiency virus 1, A549, 48 h. An outline of the steps: as §2

Data set [13] is described as follows: Cytotoxicity against human PBMC after 48 hrs by CellTiter 96 AQueous one solution cell proliferation assay. Format: cell-based.
In data set [14] the test system is A549. Nature of the data set: Cytotoxicity against human A549 cells at 19 uM after 48 hrs by CellTiter 96 AQueous one solution cell proliferation assay. To be noted: a549, 48 h. Format: cell-based. An outline of the steps: as §3
Data set [15] concerns Human immunodeficiency virus 1. Nature of the data set: Antiviral activity against HIV1/VSV-G pseudovirus infected in human A549 cells assessed as downregulation of R/U5 gene expression at 0.005 ug/ml after 48 hrs by Taqman-based real-time PCR analysis. In kind it is functional. Particulars: Human immunodeficiency virus 1, A549, 48 h. The essentials:
as §2

The mark [16] stands for this setting: Human immunodeficiency virus 1, isolate SF162, PBMC, 168 h.
Setting [17] is: Human immunodeficiency virus 1, isolate BAL, PBMC, 168 h.
The mark [18] stands for this setting: Human immunodeficiency virus 1, isolate 89.6, PBMC, 168 h.
Setting [19] is: Human immunodeficiency virus 1, isolate LAV0.04, PBMC, 168 h.

Structures are written as SMILES.

For the compound `Cc1cn([C@H]2C[C@H](N=[N+]=[N-])[C@@H](CO)O2)c(=O)[nH]c1=O` [ZIDOVUDINE], the IC50 in data set [1] came out at 3510 nM; in data set [3] (setting [16]), 85 nM; in data set [4] (setting [17]), 77 nM; in [6] (setting [18]) it was 95 nM; in [7] it was 5.2 nM; in [8] (setting [19]) it was 79 nM. Further, in data set [9], the 50% inhibitory concentration (IC50) is 72 nM. Moreover, the Activity result in [2], in data set [3], in data set [4], in data set [5], in data set [6] and in [8] was “Dose-dependent effect” each time. The “inhibition (INH)” value in [2] and in data set [5] was 40% throughout.
As to `COc1cc2c(O[C@@H]3OC[C@@H](O)[C@H](O)[C@H]3O)c3c(c(-c4ccc5c(c4)OCO5)c2cc1OC)C(=O)OC3`, the 50% inhibitory concentration (IC50) in [10] stood at 510 nM.
In the case of `Cc1ccnc2c1NC(=O)c1cccnc1N2C1CC1` [NEVIRAPINE], the IC50 in [1] is 156 nM; in [7], > 100000 nM; in [9] it was 532 nM.
Regarding `COc1cc2c(O)c3c(c(-c4ccc5c(c4)OCO5)c2cc1OC)C(=O)OC3` [DIPHYLLIN], the IC50 in [10] stood at 1710 nM.
On to `COc1cc2c(O[C@@H]3O[C@H](C)[C@@H](O)[C@H](O)[C@H]3O)c3c(c(-c4ccc5c(c4)OCO5)c2cc1OC)C(=O)OC3` [PATENTIFLORIN A], for which the Activity entry was “Non-Toxic” in [11]; “Dose-dependent effect” in data set [3]; “Dose-dependent effect” in data set [4]; “Non-Toxic” in [14]; “Dose-dependent effect” in data set [6]; “Dose-dependent effect” in [8]. The IC50 was 61 nM in data set [1]; 37 nM in [3] (setting [16]); 30 nM in data set [3] (pbmc); 26.9 to 27 nM in data set [10]; 30 nM in data set [4] (setting [17]); 32 nM in data set [4] (pbmc). Further, the concentration for half-maximal inhibition (IC50) worked out at 32 nM in data set [6] (setting [18]); 31 nM in data set [6] (pbmc); 47 nM in data set [7]; 24 nM in [8] (setting [19]); 32 nM in data set [8] (pbmc); 108 nM in data set [9]. The inhibition at 0.005 µg/mL in [12] and in data set [15] was 75% in each case. For the same compound, the CC50 at 48 h in data set [13] was 75000 nM.
Turning to `COc1cc2c(O[C@@H]3O[C@H](CO)[C@@H](O)[C@H](O)[C@H]3O)c3c(c(-c4ccc5c(c4)OCO5)c2cc1OC)C(=O)OC3`, the IC50 in data set [10] turned out to be 770 nM.

Values taken from ChEMBL document CHEMBL4190218, “Potent Inhibitor of Drug-Resistant HIV-1 Strains Identified from the Medicinal Plant Justicia gendarussa” (J Nat Prod, 2017).
